From ChEMBL document CHEMBL4014298, “Discovery of a series of 8-(1-phenylpyrrolidin-2-yl)-6-carboxamide-2-morpholino-4H-chromen-4-one as PI3Kβ/δ inhibitors for the treatment of PTEN-deficient tumours” (Bioorg Med Chem Lett, 2017) come the findings set out here.

In general, IC50 refers to the concentration needed to halve the response being measured. Broadly, the fraction unbound is the share of the substance not bound to proteins or other matrix. A low value points to extensive binding. The term bioavailability denotes dose-corrected exposure relative to a reference, in per cent. Higher therefore signals much systemic uptake. As a reminder, the inhibition is the drop in the measured response relative to a control, in per cent. For orientation: logD means lipophilicity at a set pH, counting ionised and neutral species.

The target in data set [1] is Cytochrome P450 1A2 (Homo sapiens, UniProt P05177). As to the kind of experiment: Inhibition of CYP1A2 (unknown origin). The format is ADME.
Sequence of Cytochrome P450 1A2 (P05177 whole entry): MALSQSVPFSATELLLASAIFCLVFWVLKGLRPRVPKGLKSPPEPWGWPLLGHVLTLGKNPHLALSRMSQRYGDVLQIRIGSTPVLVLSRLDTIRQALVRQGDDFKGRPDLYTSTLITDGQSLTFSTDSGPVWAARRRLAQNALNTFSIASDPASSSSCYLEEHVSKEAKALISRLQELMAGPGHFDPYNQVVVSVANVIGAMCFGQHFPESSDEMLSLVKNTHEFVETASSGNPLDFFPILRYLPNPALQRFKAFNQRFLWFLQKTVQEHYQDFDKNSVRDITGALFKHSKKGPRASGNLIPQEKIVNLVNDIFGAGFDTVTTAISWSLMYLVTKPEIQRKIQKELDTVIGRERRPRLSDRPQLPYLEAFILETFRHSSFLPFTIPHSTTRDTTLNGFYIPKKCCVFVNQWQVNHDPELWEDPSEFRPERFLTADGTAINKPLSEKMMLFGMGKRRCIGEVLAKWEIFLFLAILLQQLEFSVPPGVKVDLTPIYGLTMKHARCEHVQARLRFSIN
Data set [2] has as its target Serine/threonine-protein kinase mTOR (Homo sapiens, UniProt P42345). Description: Inhibition of mTOR (unknown origin).
In data set [3] the test system is PC-3. Description: Antitumor activity against PTEN-deficient human PC3 cells xenografted in nude mouse assessed as tumor growth inhibition at 50 mg/kg, po bid relative to control. Type of data set: functional. The conditions noted are these: PC-3, po, read-out: TGI. The method, boiled down:
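Nude mice bearing PTEN-deficient PC3 prostate tumour xenografts; compound given orally twice daily (b.i.d.) at 100 or 50 mg/kg over chronic dosing; tumour growth inhibition versus control determined at end of study.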

A short description of data set [4]: Fraction unbound in mouse plasma. The format is ADME, cell-free. The gist of the method:
(§1)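 Plasma protein binding in mouse, dog or human plasma, reported as fraction unbound (%).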

The target of data set [5] is Phosphatidylinositol 4,5-bisphosphate 3-kinase catalytic subunit beta isoform (Homo sapiens, UniProt P42338). As to the kind of experiment: Inhibition of recombinant human PI3Kbeta using PIP2 as substrate preincubated for 20 mins followed by substrate addition measured after 80 mins in presence of ATP by Kinase Glo luminescence assay. On the technique in general: Kinase-Glo measures the ATP left after a reaction by luminescence.

For data set [6], the target named is Phosphatidylinositol 4,5-bisphosphate 3-kinase catalytic subunit gamma isoform (Homo sapiens, UniProt P48736). Description: Inhibition of recombinant human PI3Kgamma using PIP2 as substrate preincubated for 20 mins followed by substrate addition measured after 80 mins in presence of ATP by Kinase Glo luminescence assay. The method, boiled down: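 Enzyme IC50 against PI3Kγ, single determination (n=1).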
Sequence of Phosphatidylinositol 4,5-bisphosphate 3-kinase catalytic subunit gamma isoform (P48736 whole entry, canonical isoform): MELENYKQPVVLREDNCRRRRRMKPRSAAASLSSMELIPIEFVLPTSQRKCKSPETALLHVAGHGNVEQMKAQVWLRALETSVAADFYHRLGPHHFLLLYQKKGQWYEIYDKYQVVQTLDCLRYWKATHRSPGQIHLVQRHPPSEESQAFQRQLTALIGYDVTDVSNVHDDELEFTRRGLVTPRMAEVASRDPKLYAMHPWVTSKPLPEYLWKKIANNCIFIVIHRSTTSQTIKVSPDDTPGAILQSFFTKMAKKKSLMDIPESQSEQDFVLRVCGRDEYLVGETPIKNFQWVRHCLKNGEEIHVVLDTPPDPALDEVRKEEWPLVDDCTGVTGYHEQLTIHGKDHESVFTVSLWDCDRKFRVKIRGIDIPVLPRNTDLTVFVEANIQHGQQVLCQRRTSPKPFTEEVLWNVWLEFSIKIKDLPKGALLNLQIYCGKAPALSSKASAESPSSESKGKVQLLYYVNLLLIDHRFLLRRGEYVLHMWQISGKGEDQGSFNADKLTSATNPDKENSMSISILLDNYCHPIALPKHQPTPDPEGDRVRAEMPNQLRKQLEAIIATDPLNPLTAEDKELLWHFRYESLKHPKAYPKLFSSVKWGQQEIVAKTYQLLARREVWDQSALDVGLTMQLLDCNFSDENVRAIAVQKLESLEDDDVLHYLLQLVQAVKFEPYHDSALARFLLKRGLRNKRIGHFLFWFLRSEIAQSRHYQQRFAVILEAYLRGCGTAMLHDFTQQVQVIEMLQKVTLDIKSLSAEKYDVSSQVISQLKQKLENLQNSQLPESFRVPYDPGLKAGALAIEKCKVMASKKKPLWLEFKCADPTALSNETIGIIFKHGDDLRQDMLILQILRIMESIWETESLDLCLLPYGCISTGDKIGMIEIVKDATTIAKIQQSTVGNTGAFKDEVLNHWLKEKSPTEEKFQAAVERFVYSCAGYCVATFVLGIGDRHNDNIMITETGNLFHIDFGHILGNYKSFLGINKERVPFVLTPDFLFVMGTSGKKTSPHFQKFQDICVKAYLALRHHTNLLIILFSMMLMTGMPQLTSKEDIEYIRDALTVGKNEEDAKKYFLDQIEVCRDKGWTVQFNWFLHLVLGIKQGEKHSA

Data set [7] in a line: Oral bioavailability in mouse blood at 30 umol/kg. The format is ADME, organism-based.
Data set [8] addresses Diacylglycerol kinase beta (Homo sapiens, UniProt Q9Y6T7). As to the kind of experiment: Inhibition of human DGKbeta (1 to 804 residues) by ADP Glo HTS assay. The gist of the method:
(§2)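 Lipid kinase selectivity assessed in a 15-kinase panel (Dundee University lipid kinase panel), IC50 determined.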
For orientation: ADP-Glo first removes unused ATP, then detects ADP through luciferase.

The test system of data set [9] is Mus musculus. As to the kind of experiment: In vivo inhibition of AKT phosphorylation at Ser473 in nude mouse xenografted with PTEN-deficient human PC3 cells at 100 mg/kg, po administered as single dose measured after 30 mins to 8 hrs. Type of data set: functional, organism-based. The method, boiled down: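 Single oral dose (100 or 30 mg/kg) to nude mice carrying PTEN-deficient PC3 prostate xenografts; tumour AKT Ser473 phosphorylation measured at 30 min, 2 h and 8 h, with free plasma concentration determined at same time points.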
For orientation: In xenograft studies the graft and the host belong to different species.

Data set [10] has as its target T1, Phosphatidylinositol 4,5-bisphosphate 3-kinase catalytic subunit delta isoform (Homo sapiens, UniProt O00329).
T1 sequence (O00329 whole entry): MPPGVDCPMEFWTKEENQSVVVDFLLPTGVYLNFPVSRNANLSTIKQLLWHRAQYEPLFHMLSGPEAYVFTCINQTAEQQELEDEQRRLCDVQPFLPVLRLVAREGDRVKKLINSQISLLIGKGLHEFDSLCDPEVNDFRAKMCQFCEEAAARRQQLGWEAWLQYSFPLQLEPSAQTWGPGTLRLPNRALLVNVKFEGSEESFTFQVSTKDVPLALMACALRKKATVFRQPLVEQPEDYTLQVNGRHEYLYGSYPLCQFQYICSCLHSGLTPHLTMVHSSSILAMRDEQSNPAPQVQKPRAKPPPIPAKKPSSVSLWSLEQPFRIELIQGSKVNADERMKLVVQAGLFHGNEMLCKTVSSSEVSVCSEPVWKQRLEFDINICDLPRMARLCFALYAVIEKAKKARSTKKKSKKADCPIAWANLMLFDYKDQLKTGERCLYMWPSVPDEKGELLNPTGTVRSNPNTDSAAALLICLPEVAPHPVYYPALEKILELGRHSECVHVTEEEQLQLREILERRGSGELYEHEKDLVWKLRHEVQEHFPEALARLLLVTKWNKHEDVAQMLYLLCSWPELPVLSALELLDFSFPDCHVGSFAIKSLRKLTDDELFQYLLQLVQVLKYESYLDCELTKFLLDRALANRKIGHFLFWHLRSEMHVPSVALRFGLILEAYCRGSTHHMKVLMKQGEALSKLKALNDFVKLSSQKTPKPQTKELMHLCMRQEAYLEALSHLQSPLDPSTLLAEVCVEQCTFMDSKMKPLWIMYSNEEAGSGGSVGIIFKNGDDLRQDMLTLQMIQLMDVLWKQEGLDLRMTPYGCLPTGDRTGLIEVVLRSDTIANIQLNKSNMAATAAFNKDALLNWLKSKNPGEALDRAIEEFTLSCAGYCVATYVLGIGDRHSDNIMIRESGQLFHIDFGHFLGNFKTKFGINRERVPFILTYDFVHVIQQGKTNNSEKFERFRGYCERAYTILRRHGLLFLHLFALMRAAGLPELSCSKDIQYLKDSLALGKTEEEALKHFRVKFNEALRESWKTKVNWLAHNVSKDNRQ
Description: Inhibition of PI3Kdelta in human JeKo1 B cells assessed as decrease in AKT phosphorylation at Ser473 measured after 1 hr. Type of data set: cell-based.

Data set [11] is described as follows: Fraction unbound in human plasma. The format is ADME, cell-free. The gist of the method:
as §1

Data set [12] addresses Sphingosine kinase 2 (Homo sapiens, UniProt Q9NRA0). As to the kind of experiment: Inhibition of human SPHK 2 (1 to 654 residues) by ADP Glo HTS assay. The gist of the method: as §2
Data set [13] deals with Phosphatidylinositol 4,5-bisphosphate 3-kinase catalytic subunit alpha isoform (Homo sapiens, UniProt P42336, E545K). Description: Inhibition of human PI3Kalpha (2 to 1068 residues)/p85 (1 to 724 residues) E545K mutant by ADP Glo HTS assay. The method, boiled down:
as §2

In data set [14] the target is Phosphatidylinositol 3-kinase regulatory subunit beta (Homo sapiens, UniProt O00459). As to the kind of experiment: Inhibition of human PI3K p85beta (1 to 724 residues) by ADP Glo HTS assay. The gist of the method:
as §2

Data set [15] addresses Choline/ethanolamine kinase (Homo sapiens, UniProt Q9Y259). As to the kind of experiment: Inhibition of human CHKbeta (1 to 395 residues) by ADP Glo HTS assay. The method, boiled down:
as §2

The nature of data set [16]: Inhibition of PI3Kalpha mutant in human BT474 cells assessed as decrease in AKT phosphorylation at Thr308 after 2 hrs. Type of data set: cell-based. As to conditions: BT-474, 2 h.
Data set [17] can be described thus: Lipophilicity, log D of the compound at pH 7.4. The conditions noted are these: buffer.
Data set [18] concerns the target Phosphatidylinositol 4,5-bisphosphate 3-kinase catalytic subunit alpha isoform (Homo sapiens, UniProt P42336, E542K). Description: Inhibition of human PI3Kalpha (2 to 1068 residues)/p85 (1 to 724 residues) E542K mutant by ADP Glo HTS assay. The method, boiled down:
as §2

Data set [19] is described as follows: Clearance in mouse blood at 5 umol/kg, iv or 30 umol/kg, po. Type of data set: ADME, organism-based.
A short description of data set [20]: Intrinsic clearance in dog hepatocytes assessed per million cells. Type of data set: ADME, cell-based, Canis lupus familiaris, Hepatocyte. As to conditions: read-out: CLH. The method, boiled down: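 Intrinsic clearance measured in mouse or dog hepatocytes, expressed as CL_int in […].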
For data set [21], the target named is Choline kinase alpha (Homo sapiens, UniProt P35790). As to the kind of experiment: Inhibition of human CHKalpha (1 to 457 residues) by ADP Glo HTS assay. The gist of the method: as §2
Sequence of Choline kinase alpha (P35790 whole entry, the tested form may be a part): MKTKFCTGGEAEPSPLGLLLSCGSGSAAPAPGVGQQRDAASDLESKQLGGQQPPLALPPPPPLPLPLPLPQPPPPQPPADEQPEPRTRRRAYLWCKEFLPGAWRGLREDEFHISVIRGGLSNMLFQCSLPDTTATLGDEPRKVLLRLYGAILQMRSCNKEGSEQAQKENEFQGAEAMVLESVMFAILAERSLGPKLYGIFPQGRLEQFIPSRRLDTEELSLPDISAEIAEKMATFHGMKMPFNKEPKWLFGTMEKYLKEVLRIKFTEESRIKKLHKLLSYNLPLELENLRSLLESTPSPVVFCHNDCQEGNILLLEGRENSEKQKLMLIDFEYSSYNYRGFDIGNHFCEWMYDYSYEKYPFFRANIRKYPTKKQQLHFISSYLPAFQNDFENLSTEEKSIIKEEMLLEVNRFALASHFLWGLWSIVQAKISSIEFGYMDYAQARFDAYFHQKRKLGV
Data set [22] concerns the target Voltage-gated inwardly rectifying potassium channel KCNH2 (Homo sapiens, UniProt Q12809). Description: Inhibition of human ERG.
The target in data set [23] is MAP/microtubule affinity-regulating kinase 4 (Homo sapiens) (UniProt Q96L34). Description: Inhibition of human MARK4 (2 to 752 residues) at 1 uM after 5 mins in presence of [33P]ATP by filter binding assay relative to control.
Sequence of MAP/microtubule affinity-regulating kinase 4 (Homo sapiens) (Q96L34 whole entry, the tested form may be a part): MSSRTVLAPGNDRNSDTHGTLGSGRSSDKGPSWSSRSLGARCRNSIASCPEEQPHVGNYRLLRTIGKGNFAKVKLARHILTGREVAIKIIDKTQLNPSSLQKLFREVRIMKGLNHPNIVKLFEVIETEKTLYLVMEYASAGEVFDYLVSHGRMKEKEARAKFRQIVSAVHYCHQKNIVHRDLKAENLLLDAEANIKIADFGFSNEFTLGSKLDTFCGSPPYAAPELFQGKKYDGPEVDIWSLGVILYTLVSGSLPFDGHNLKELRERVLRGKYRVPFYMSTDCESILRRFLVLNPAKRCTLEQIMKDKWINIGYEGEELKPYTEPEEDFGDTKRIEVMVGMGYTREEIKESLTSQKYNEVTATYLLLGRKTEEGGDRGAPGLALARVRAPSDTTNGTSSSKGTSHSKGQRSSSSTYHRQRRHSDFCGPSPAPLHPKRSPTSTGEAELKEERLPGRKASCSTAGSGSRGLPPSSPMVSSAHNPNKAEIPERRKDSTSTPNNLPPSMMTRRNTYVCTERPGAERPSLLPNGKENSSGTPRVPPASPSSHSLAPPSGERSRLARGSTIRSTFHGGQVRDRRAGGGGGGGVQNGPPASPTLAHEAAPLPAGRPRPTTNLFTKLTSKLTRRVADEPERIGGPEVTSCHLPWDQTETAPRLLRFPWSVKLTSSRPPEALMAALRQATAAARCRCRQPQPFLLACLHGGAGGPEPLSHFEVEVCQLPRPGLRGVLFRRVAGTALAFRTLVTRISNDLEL

The source made the active and inactive calls. The rule behind the calls is not given here.

Sequence of Phosphatidylinositol 4,5-bisphosphate 3-kinase catalytic subunit alpha isoform (Homo sapiens, UniProt P42336, E545K) (P42336 whole entry E545K, the tested form may be a part, canonical isoform): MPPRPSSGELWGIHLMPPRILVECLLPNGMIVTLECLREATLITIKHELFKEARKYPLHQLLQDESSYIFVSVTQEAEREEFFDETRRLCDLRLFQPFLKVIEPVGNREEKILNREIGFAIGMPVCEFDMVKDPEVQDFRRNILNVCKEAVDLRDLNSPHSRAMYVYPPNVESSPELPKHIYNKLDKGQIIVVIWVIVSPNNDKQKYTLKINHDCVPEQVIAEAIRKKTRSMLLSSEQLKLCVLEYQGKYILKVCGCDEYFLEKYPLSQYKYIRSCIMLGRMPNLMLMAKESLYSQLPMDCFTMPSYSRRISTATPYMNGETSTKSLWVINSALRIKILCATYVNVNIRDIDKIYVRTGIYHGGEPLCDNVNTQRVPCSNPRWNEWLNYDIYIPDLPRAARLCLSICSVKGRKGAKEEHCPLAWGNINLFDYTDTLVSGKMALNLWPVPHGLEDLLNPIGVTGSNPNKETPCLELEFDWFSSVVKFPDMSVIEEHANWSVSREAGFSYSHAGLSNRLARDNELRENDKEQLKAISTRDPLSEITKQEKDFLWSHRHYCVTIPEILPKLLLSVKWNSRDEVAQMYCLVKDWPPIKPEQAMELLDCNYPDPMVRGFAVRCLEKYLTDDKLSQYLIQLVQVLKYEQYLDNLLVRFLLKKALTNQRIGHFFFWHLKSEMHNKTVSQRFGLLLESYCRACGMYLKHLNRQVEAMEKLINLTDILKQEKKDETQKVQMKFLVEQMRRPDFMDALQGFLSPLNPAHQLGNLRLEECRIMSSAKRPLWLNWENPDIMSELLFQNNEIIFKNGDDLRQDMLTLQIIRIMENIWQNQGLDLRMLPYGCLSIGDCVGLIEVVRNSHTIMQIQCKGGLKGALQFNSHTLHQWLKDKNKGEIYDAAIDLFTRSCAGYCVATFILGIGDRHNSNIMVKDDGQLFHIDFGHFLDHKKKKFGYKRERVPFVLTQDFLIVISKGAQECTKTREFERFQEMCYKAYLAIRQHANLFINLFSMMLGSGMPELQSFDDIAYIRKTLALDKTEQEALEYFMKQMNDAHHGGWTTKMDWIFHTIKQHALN
Sequence of Phosphatidylinositol 4,5-bisphosphate 3-kinase catalytic subunit alpha isoform (Homo sapiens, UniProt P42336, E542K) (P42336 whole entry E542K, the tested form may be a part, canonical isoform): as the sequence (P42336 whole entry E545K, the tested form may be a part, canonical isoform) above, with E542K, K545E counted along it

`O=C(c1cc([C@H]2CCCN2c2cc(F)cc(F)c2)c2oc(N3CCOCC3)cc(=O)c2c1)N1CCOCC1`: the IC50 in [1] is more than 30 µM; in data set [2], 42 µM; in data set [5], 0.0071 µM; in data set [6] it was 0.19 µM; in [8] it was more than 50 µM; in data set [10], 0.014 µM. Moreover, the IC50 was more than 50 µM in [12]; more than 50 µM in [13]; more than 50 µM in data set [14]; more than 50 µM in data set [15]; 0.14 µM in data set [16]; more than 50 µM in data set [18]. The IC50 in data set [21] is more than 50 µM; in data set [22], 45 µM. Besides, the inhibition in vivo at 50 mg/kg in data set [3] came out at 71%. For the same compound, the fraction unbound in data set [4] was 0.19; in [11], 0.17. The same compound came in with a bioavailability in data set [7] of 26%. The inhibition entry in data set [9] is “Active”. Further, the logD in data set [17] is 2.5. For the same compound, the clearance in data set [19] is 60 mL/min/kg. Further, the hepatocyte CLint in [20] was found to be 23 µL/min/1e6 cells. Moreover, the inhibition in data set [23] is 32%.
